Measurements of several laboratories.
Each line is one published result; the experiments were not run side by side.
Organism: Human immunodeficiency virus 1
Effect on: viral replication

SMILES | test | system | conditions | quantity | result
Cc1nc(C(CN)NC(=O)C(=O)Nc2ccc3c(c2)OCO3)sc1CO (stereo not shown) | ELISA | MT2 | – | IC50 | > 79 µM
O=c1[nH]cc(C(c2cccc(C(c3c[nH]c(=O)[nH]c3=O)c3c[nH]c(=O)[nH]c3=O)c2)c2c[nH]c(=O)[nH]c2=O)c(=O)[nH]1 | inhibitor, ELISA | – | 1 µg/mL | inhibition | 20%
Cc1cn([C@H]2C[C@H](N=[N+]=[N-])[C@@H](CO)O2)c(=O)[nH]c1=O | inhibitor | CEM-GFP | 8 days | IC50 | 0.094 µg/mL
CC(C)C[C@H](NC(=O)[C@@H](NC(=O)[C@@H]1CCCN1C(=O)[C@@H](NC(=O)[C@H](CO)NC(=O)[C@@H](NC(=O)[C@H](CCC(N)=O)NC(=O)[C@@H]1CCCN1C(=O)[C@@H](NC(=O)[C@H](CCCCN)NC(=O)[C@H](CCCCN)NC(=O)[C@@H](NC(=O)[C@H](Cc1ccc(O)cc1)NC(=O)[C@H](CCCNC(=N)N)NC(=O)[C@@H](NC(=O)[C@@H](N)CC(C)C)C(C)C)[C@@H](C)O)C(C)C)C(C)C)[C@@H](C)O)[C@@H](C)O)C(=O)O | inhibitor | TZM-bl | – | IC50 | > 10 µM
COC(=O)c1cccc(Cn2ccc3ccc(-c4ccc5ccn(Cc6cccc(C(=O)O)c6)c5c4)cc32)c1 | inhibitor | MAGI, BAL | – | IC90 | 38.4 µM
O=c1cc(-c2ccccc2)oc2cc(O)cc(O)c12 | inhibitor | human PBMC | 6 days | EC50 | 9.2 µM
OCc1cc(C(O)CNCCCCCCOCCCCc2ccccc2)ccc1O (stereo not shown) | inhibitor | TZM-bl | – | EC50 | 20 µM
Cc1cn([C@H]2C[C@H](N=[N+]=[N-])[C@@H](CO)O2)c(=O)[nH]c1=O | inhibitor, ELISA | human PBMC, NL43 | 7 days | IC50 | 0.005 µM
CN1CC[C@H](c2c(O)cc(O)c3c(=O)cc(-c4ccccc4Cl)oc23)[C@H](O)C1 | inhibitor | human PBMC | 6 days | EC50 | 0.02 µM
O=C(O)c1cc(F)cc(Cn2ccc3ccc(-c4ccc5ccn(Cc6cccc(OC(F)(F)F)c6)c5c4)cc32)c1 | inhibitor | IIIB | – | IC50 | 2 µM
C[C@@H](O[C@H]1OCCN(Cc2n[nH]c(=O)[nH]2)[C@H]1c1ccc(F)cc1)c1cc(C(F)(F)F)cc(C(F)(F)F)c1 | inhibitor, ELISA | human PBMC, BAL | – | IC50 | 6.4 µM
O=c1cc(-c2ccc(O)cc2)oc2cc(O)cc(O)c12 | inhibitor | human PBMC | 6 days | EC50 | 5 µM
O=C(O)c1cc(O)c(O)c(O)c1 | inhibitor, luciferase | TZM-bl | 48 h | IC50 | 0.36 µg/mL
O=[N+]([O-])c1cccc(-c2nc3c4cc(I)ccc4c4ccccc4c3[nH]2)c1 | inhibitor | human PBMC | 7 days | IC50 | 14.2 µM
c1cc(CN2CCCNCCNCCCNCC2)ccc1CN1CCCNCCNCCCNCC1 | inhibitor | MAGI, BAL | – | IC90 | > 10 µM
O=c1oc2c(O)c(O)cc3c(=O)oc4c(O)c(O)cc1c4c23 | inhibitor, luciferase | TZM-bl | 48 h | IC50 | 18.8 µg/mL
